Reference: ChEMBL document CHEMBL1148053, “(+)-(S)-dihydroaeruginoic acid, an inhibitor of Septoria tritici and other phytopathogenic fungi and bacteria, produced by Pseudomonas fluorescens” (1994)

What was measured:
[1] = tested on: Staphylococcus; experiment: Antibacterial activity against Staphylococcus albus Sal1091-4 at 100 ug/disk by paper disk agar diffusion method; assay type: functional; details: read-out: IZ
In short: (§1)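 Paper-disc agar-diffusion assay on Luria agar (tryptone, yeast extract, NaCl, agar), the medium used for maintaining and testing the bacteria. The compound was dissolved in Me₂CO and absorbed onto 6-mm paper discs at the stated amount per disc. Three separately weighed solutions were used, with three discs each, giving nine measurements per organism.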

[2] = tested on: Zymoseptoria tritici; experiment: Antifungal activity against Septoria tritici ISR-SE93 assessed as diameter of zone of inhibition at 100 ug/disk after 2 to 6 days by paper disk agar diffusion method; details: read-out: IZ
[3] = tested on: Fusarium oxysporum; experiment: Antifungal activity against Fusarium oxysporum Fo0593-22 assessed as colony reduction at 200 ug/disk after 2 to 6 days by paper disk agar diffusion method relative to control; assay type: functional; parameters: scale not given: the % may be the effect or the level left
In short: (§2)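 Tested on one-fourth-strength potato dextrose agar. A 5-mm mycelial agar plug from the colony edge was placed at the dish centre. A 6-mm disc with the compound in Me₂CO and an Me₂CO-only control disc were set on opposite sides, each 30 mm from the plug. After 2-6 days, colony radii were measured along the line joining the discs. Values are the mean of nine (3 weighings × 3 discs), analysed by two-way ANOVA.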

[4] = tested on: Globisporangium ultimum; experiment: Antifungal activity against Pythium ultimum RG-5601 assessed as colony reduction at 200 ug/disk after 2 to 6 days by paper disk agar diffusion method relative to control; assay type: functional; parameters: scale not given: the % may be the effect or the level left
In short: (§3)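 Paper-disc agar-diffusion on one-fourth-strength PDA. Mycelial agar plug (5 mm) from culture edge placed at plate centre; 6-mm disc loaded with compound in Me2CO and Me2CO-only control disc set on opposite sides, each 30 mm from plug. After 2-6 days (per growth rate), colony radii measured along line joining disc centres. Three separate weighings × three discs (nine) per organism; two-way ANOVA.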

[5] = tested on: Pantoea agglomerans; experiment: Antibacterial activity against Erwinia herbicola SM-824 at 100 ug/disk by paper disk agar diffusion method; assay type: functional; details: read-out: IZ; in short: as §1
[6] = tested on: Botrytis cinerea; experiment: Antifungal activity against Botrytis cinerea DL6050 assessed as colony reduction at 100 ug/disk after 2 to 6 days by paper disk agar diffusion method relative to control; assay type: functional; parameters: scale not given: the % may be the effect or the level left; in short: as §2
[7] = tested on: Fusarium oxysporum; experiment: Antifungal activity against Fusarium oxysporum Fo0593-22 assessed as colony reduction at 100 ug/disk after 2 to 6 days by paper disk agar diffusion method relative to control; assay type: functional; parameters: scale not given: the % may be the effect or the level left; in short: as §2
[8] = tested on: Pseudomonas fluorescens; experiment: Antibacterial activity against Pseudomonas fluorescens PFM2 at 200 ug/disk by paper disk agar diffusion method; assay type: functional; details: read-out: IZ; in short: as §1
[9] = tested on: Globisporangium ultimum; experiment: Antifungal activity against Pythium ultimum RG-5601 assessed as colony reduction at 100 ug/disk after 2 to 6 days by paper disk agar diffusion method relative to control; assay type: functional; parameters: scale not given: the % may be the effect or the level left; in short: as §3
[10] = tested on: Zymoseptoria tritici; experiment: Antifungal activity against Septoria tritici ISR-SE93 assessed as diameter of zone of inhibition at 200 ug/disk after 2 to 6 days by paper disk agar diffusion method; details: read-out: IZ
[11] = tested on: Athelia rolfsii; experiment: Antifungal activity against Sclerotium rolfsii RG-1984 assessed as colony reduction at 200 ug/disk after 2 to 6 days by paper disk agar diffusion method relative to control; assay type: functional, Agroathelia rolfsii; parameters: scale not given: the % may be the effect or the level left; in short: as §3
[12] = tested on: Bacillus subtilis; experiment: Antibacterial activity against Bacillus subtilis Bs1091 at 100 ug/disk by paper disk agar diffusion method; assay type: functional; details: read-out: IZ; in short: as §1
[13] = tested on: Botrytis cinerea; experiment: Antifungal activity against Botrytis cinerea DL6050 assessed as colony reduction at 200 ug/disk after 2 to 6 days by paper disk agar diffusion method relative to control; assay type: functional; parameters: scale not given: the % may be the effect or the level left; in short: as §2
[14] = tested on: Pseudomonas fluorescens; experiment: Antibacterial activity against Pseudomonas fluorescens PFM2 at 100 ug/disk by paper disk agar diffusion method; assay type: functional; details: read-out: IZ; in short: as §1
[15] = tested on: Rhizoctonia solani; experiment: Antifungal activity against Rhizoctonia solani DL5588 assessed as colony reduction at 100 ug/disk after 2 to 6 days by paper disk agar diffusion method relative to control; assay type: functional; parameters: scale not given: the % may be the effect or the level left; in short: as §2
[16] = tested on: Rhizoctonia solani; experiment: Antifungal activity against Rhizoctonia solani DL5588 assessed as colony reduction at 200 ug/disk after 2 to 6 days by paper disk agar diffusion method relative to control; assay type: functional; parameters: scale not given: the % may be the effect or the level left; in short: as §2
[17] = tested on: Staphylococcus; experiment: Antibacterial activity against Staphylococcus albus Sal1091-4 at 200 ug/disk by paper disk agar diffusion method; assay type: functional; details: read-out: IZ; in short: as §1
[18] = tested on: Athelia rolfsii; experiment: Antifungal activity against Sclerotium rolfsii RG-1984 assessed as colony reduction at 100 ug/disk after 2 to 6 days by paper disk agar diffusion method relative to control; assay type: functional, Agroathelia rolfsii; parameters: scale not given: the % may be the effect or the level left; in short: as §3
[19] = tested on: Bacillus subtilis; experiment: Antibacterial activity against Bacillus subtilis Bs1091 at 200 ug/disk by paper disk agar diffusion method; assay type: functional; details: read-out: IZ; in short: as §1
[20] = tested on: Colletotrichum gloeosporioides; experiment: Antifungal activity against Colletotrichum gloeosporioides DL5605 assessed as colony reduction at 200 ug/disk after 2 to 6 days by paper disk agar diffusion method relative to control; assay type: functional; parameters: scale not given: the % may be the effect or the level left; in short: as §2
[21] = tested on: Colletotrichum gloeosporioides; experiment: Antifungal activity against Colletotrichum gloeosporioides DL5605 assessed as colony reduction at 100 ug/disk after 2 to 6 days by paper disk agar diffusion method relative to control; assay type: functional; parameters: scale not given: the % may be the effect or the level left; in short: as §2
[22] = tested on: Pantoea agglomerans; experiment: Antibacterial activity against Erwinia herbicola SM-824 at 200 ug/disk by paper disk agar diffusion method; assay type: functional; details: read-out: IZ; in short: as §1

Compound	zone of inhibition at 100 µg/disc [1] [mm]	zone of inhibition at 100 µg/disc [2] [mm]	Activity [3] [%]	Activity [4] [%]	zone of inhibition at 100 µg/disc [5] [mm]	Activity [6] [%]	Activity [7] [%]	zone of inhibition at 200 µg/disc [8] [mm]	Activity [9] [%]	zone of inhibition at 200 µg/disc [10] [mm]	Activity [11] [%]	zone of inhibition at 100 µg/disc [12] [mm]	Activity [13] [%]	zone of inhibition at 100 µg/disc [14] [mm]	Activity [15] [%]	Activity [16] [%]	zone of inhibition at 200 µg/disc [17] [mm]	Activity [18] [%]	zone of inhibition at 200 µg/disc [19] [mm]	Activity [20] [%]	other results
O=C(O)[C@H]1CSC(c2ccccc2O)=N1	20.2	0	15	43	6.7	27	8	0	22	13	53	10.8	43	0	1	5	26.2	32	13.3	10	Activity [21]: 8%; zone of inhibition at 200 µg/disc [22]: 8.7 mm
O=C(O)[C@@H]1CSC(c2ccccc2O)=N1	22	0	11	33	8.2	36	5	0	12	13	52	14.9	46	0	6	17	28.2	32	19.7	9	Activity [21]: 8%; zone of inhibition at 200 µg/disc [22]: 10.4 mm
